According to ChEMBL document CHEMBL1157710, “Identification of triazinoindol-benzimidazolones as nanomolar inhibitors of the Mycobacterium tuberculosis enzyme TDP-6-deoxy-d-xylo-4-hexopyranosid-4-ulose 3,5-epimerase (RmlC)” (Bioorg Med Chem, 2010):
≈ marks a conversion by molar mass, not a printed value. Calls of active or inactive are those of the source. The calls are words filed in the database; no cut-off is given here.

Key:
[1] = molecular target: T1, dTDP-4-dehydrorhamnose 3,5-epimerase (Mycobacterium tuberculosis (strain CDC 1551 / Oshkosh), UniProt P9WH10); assay: Inhibition of Mycobacterium tuberculosis RmlC expressed in Escherichia coli by spectrophotometry
T1 sequence (P9WH10 whole entry): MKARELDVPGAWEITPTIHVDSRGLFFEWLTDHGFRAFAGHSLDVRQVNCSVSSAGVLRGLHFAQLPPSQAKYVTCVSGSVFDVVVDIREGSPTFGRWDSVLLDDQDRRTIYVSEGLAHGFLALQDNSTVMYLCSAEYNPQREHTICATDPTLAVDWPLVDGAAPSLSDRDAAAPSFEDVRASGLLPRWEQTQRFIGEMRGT
Procedure, shortened: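 96-well absorbance assay at 340 nm (NADPH to NADP) in 200 μl of 50 mM MOPS pH 7.4 with 10% glycerol, 0.01% Triton X-100 and 1 mM MgCl2. Final RmlC 70 nM, RmlD 5 nM, TDP-KDX 200 μM, NADPH 25 μM; compound added in 4 μl DMSO. Reactions were started with RmlC and followed 80 min; IC50 came from initial velocities.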

[2] = test system: Mycobacterium tuberculosis; assay: Antimycobacterial activity against Mycobacterium tuberculosis H37Rv by microbroth dilution method; type: functional
[3] = molecular target: T2, dTDP-4-dehydrorhamnose 3,5-epimerase (Mycobacterium tuberculosis (strain CDC 1551 / Oshkosh)) (UniProt P9WH10); assay: Reversible inhibition of Mycobacterium tuberculosis RmlC expressed in Escherichia coli by time-dependence study
T2 sequence (whole entry): T1 sequence (P9WH10 whole entry)
Procedure, shortened: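 RmlD, TDP-KDX and NADPH were added, and the NADPH fluorescence decrease was followed over 200 min. Slopes from the later phase were compared with a no-compound control.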

[4] = molecular target: T2, dTDP-4-dehydrorhamnose 3,5-epimerase (Mycobacterium tuberculosis (strain CDC 1551 / Oshkosh)); assay: Inhibition of Mycobacterium tuberculosis RmlC expressed in Escherichia coli at 5 uM by spectrophotometry
[5] = Cytotoxicity against HAEC after 24 hrs; parameters: species or system Homo sapiens
Procedure, shortened: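 Human aortic endothelial cells were seeded at 1000 cells/well in EGM-2 and held 24 hr at 37 °C. They were then exposed 24 hr at 37 °C to a 16-point 2-fold series (final 100 μM to 3 nM) with a DMSO solvent control. Viability was read by CellTiter-Glo luminescence after 10 min, in triplicate.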

[6] = molecular target: T2, dTDP-4-dehydrorhamnose 3,5-epimerase (Mycobacterium tuberculosis (strain CDC 1551 / Oshkosh)); assay: Inhibition of Mycobacterium tuberculosis RmlC expressed in Escherichia coli at 0.25 uM by spectrophotometry
[7] = molecular target: T2, dTDP-4-dehydrorhamnose 3,5-epimerase (Mycobacterium tuberculosis (strain CDC 1551 / Oshkosh)); assay: Inhibition of Mycobacterium tuberculosis RmlC expressed in Escherichia coli at 0.5 uM by spectrophotometry
[8] = molecular target: T3, dTDP-4-dehydrorhamnose 3,5-epimerase /dTDP-4-dehydrorhamnose reductase (Mycobacterium tuberculosis (strain ATCC 25618 / H37Rv), UniProt P9WH09+P9WH11); assay: Inhibition of Mycobacterium tuberculosis RmlC/RmlD expressed in Escherichia coli by spectrophotometry
T3 sequence (P9WH09 whole entry): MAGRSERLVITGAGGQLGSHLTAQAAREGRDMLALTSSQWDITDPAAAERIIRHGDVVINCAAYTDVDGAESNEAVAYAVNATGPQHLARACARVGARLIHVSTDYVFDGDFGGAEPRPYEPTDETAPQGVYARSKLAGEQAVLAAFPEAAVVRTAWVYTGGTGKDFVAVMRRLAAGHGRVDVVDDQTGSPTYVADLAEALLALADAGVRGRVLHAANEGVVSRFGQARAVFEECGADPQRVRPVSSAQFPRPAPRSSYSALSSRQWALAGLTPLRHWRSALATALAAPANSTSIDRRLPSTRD
T3 sequence (P9WH11 whole entry): T1 sequence (P9WH10 whole entry)
Procedure, shortened: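 Final RmlC 2.63 × 10−4 μg/μl, RmlD 6.53 × 10−4 μg/μl, NADPH 25 μM, TDP-KDX 200 μM. A 16-point 2-fold series (55 μM to 1.7 nM) was read as the 90-min drop in 340/460 nm fluorescence at 25 °C, in triplicate. IC50 came from a 4-parameter logistic fit.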

[9] = molecular target: T2, dTDP-4-dehydrorhamnose 3,5-epimerase (Mycobacterium tuberculosis (strain CDC 1551 / Oshkosh)); assay: Competitive inhibition of Mycobacterium tuberculosis RmlC expressed in Escherichia coli assessed as increase in Km of TDP-KDX
Procedure, shortened: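 Competitive-mode test: TDP-KDX varied 0–100 μM with inhibitor at 0, 0.1, 0.15 and 0.2 μM. Km and Vmax were fitted by non-linear regression. Km(obs) was plotted against inhibitor concentration, and Ki was taken from the slope (Km/Ki, Km as y-intercept).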

| SMILES | IC50 [1] | MIC [2] | other results |
| --- | --- | --- | --- |
| O=c1[nH]c2ccccc2n1CCCSc1nnc2c(n1)[nH]c1ccccc12 | 3300 nM |  |  |
| C=CCn1c2ccccc2c2nnc(S(=O)(=O)CCCn3c(=O)[nH]c4ccccc43)nc21 | 400 nM |  |  |
| CCn1c2ccccc2c2nnc(S(=O)(=O)CCCn3c(=O)[nH]c4ccccc43)nc21 | 800 nM |  |  |
| Cn1c2ccccc2c2nnc(SCCCn3c(=O)[nH]c4ccccc43)nc21 | 500 nM | 9 µg/mL (≈ 23 µM) |  |
| C=CCn1c2ccccc2c2nnc(SCn3c(=O)[nH]c4ccccc43)nc21 | 10300 nM |  |  |
| C=CCn1c2ccccc2c2nnc(SCCCn3c(=O)[nH]c4ccccc43)nc21 | 120 nM | 13 µg/mL (≈ 31.2 µM) | Ki [1]: 62 nM |
| CCn1c2ccccc2c2nnc(SCCCn3c(=O)[nH]c4ccccc43)nc21 | 200 nM | 19 µg/mL (≈ 47 µM) | inhibition [3]: Active; inhibition [4]: 83%; IC50 [5]: 75000 nM; Ki [1]: 100 nM; inhibition [6]: 52%; inhibition [7]: 72%; IC50 [8]: 398 nM; Activity [9]: Active |
| O=c1[nH]c2ccccc2n1CCCSc1nnc2c3ccccc3n(Cc3ccccc3)c2n1 | 2900 nM | > 50 µg/mL |  |
| C=CCn1c2ccc(C)cc2c2nnc(SCCCn3c(=O)[nH]c4ccccc43)nc21 | 20000 nM | 25 µg/mL (≈ 58.1 µM) |  |
| CCCn1c2ccccc2c2nnc(SCCCn3c(=O)[nH]c4ccccc43)nc21 | 1250 nM | 9 µg/mL (≈ 21.5 µM) |  |
